Bioassay records (PubChem BioAssay)
FGF22 binding = binders of human FGF22 protein, primary screen, FGF22 synaptogenesis inhibitor project, biophysical, thermal shift, single point. AID 651658, 2012. 340,000 compounds, 1.5% hits. Fibroblast growth factor 22 (Homo sapiens), Q9HCT0. recombinant FGF22 thermal shift, SYPRO orange fluorescence; percent of sucrose octasulfate shift, DMSO zero. activity (Tm shift, normalised), % at 9.99 µM;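 active = mean Tm shift, scaled 0 neutral to 100 positive control, at about 1.3% or above, every replicate too, limit read from the data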
Target sequence (Q9HCT0 whole entry, looked up): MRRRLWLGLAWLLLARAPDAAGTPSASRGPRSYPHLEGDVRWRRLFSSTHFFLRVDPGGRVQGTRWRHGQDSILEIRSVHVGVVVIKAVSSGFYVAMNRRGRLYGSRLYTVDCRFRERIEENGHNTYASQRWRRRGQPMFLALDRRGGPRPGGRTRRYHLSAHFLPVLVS
SIRT5 inh = SIRT5 desuccinylase inhibitors, primary screen, biochemical, fluorescence imaging, single point, set 5; 330,000 compounds, 1.1% hits; NAD-dependent protein deacylase sirtuin-5, mitochondrial (Homo sapiens), Q9NXA8; Purified SirT5, succinyl-peptide AMC, trypsin-coupled fluorescence; inhibition, % at 15 µM; in the data active = inhibition above about 15%
Target sequence (Q9NXA8 whole entry, looked up): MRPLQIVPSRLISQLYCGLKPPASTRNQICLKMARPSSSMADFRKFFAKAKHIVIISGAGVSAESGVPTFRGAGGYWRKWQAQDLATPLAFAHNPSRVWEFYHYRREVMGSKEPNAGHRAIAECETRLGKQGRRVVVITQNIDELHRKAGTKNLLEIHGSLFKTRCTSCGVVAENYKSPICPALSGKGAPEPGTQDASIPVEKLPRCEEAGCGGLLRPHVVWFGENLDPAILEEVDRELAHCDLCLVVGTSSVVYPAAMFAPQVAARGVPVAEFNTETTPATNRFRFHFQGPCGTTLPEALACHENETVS
miR-122 sensor = miR-122 Renilla sensor signal increase in Huh7, primary screen, miR-122 inhibitor project, cell-based, single point, plate reader; activation (reporter increase), % at 12.5 µM; 340,000 compounds, 0.3% hits; AID 602342, 2012; Huh7 miR-122 Renilla luciferase sensor, 48 h; neutral wells = 0, positive control = 100;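 active = mean replicate activation score at least 90 and every replicate individually at or above 90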;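 note: higher luciferase means less miR-122 activity so hits act as miR-122 inhibitors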
E-sel inducer = E-selectin induction in HUVECs, primary screen, imaging, HUVEC, immunofluorescence imaging, single point; P16581; normalized: neutral wells 0, TNF-alpha wells 100; activation, % at 7.58 µM; 260,000 compounds, 0.37% hits; AID 686992, 2013;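 active = mean E-selectin-positive cell signal at least 10% of the positive control, reached in at least 60% of replicates, without over 20% cell loss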
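Test system: HUVEC | Signal: Immunofluorescence imaging | Read-out: Percent E-selectin-positive cells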
S100A4 inh HTS = inhibitors of S100A4-myosin IIA peptide binding, primary screen, biochemical, fluorescence polarization, TAMRA-MyoIIA peptide | Protein S100-A4 (Homo sapiens), P26447 | inhibition, % at 10.7 µM | 360,000 compounds, 0.14% hits | AID 652163, 2013;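 active = mean inhibition of at least 70% across replicates, with every replicate also reaching that level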
Target sequence (P26447 whole entry, looked up): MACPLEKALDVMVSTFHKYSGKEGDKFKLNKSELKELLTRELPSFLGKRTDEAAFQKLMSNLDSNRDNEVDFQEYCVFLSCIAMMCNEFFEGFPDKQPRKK
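Material: human S100A4 monomer with TAMRA-labelled myosin IIA peptide; buffer or medium: HEPES pH 7.2 with CaCl2, KCl, NaCl, DTT, Triton; compound dosing: one concentration per compound; schedule: 5 min incubation before reading; benchmarks: neutral control DMSO, positive control TFP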
Starred values were filed as active, the others as inactive; . = not tested or not shown; [ ] = remark or other dose. An excerpt weighted towards active compounds, which were near 2.5% of everything screened.

SMILES	FGF22 binding	SIRT5 inh	miR-122 sensor	E-sel inducer	S100A4 inh HTS
CN1CC(C(=O)c2ccc(Cl)cc2)C(c2ccccc2)C1 (centres undefined)	0.0	27.1*	.	.	0.0
CCOc1cccc(N2C(=O)/C(=C/c3ccco3)C(=O)NC2=S)c1	0.7	36.4*	-0.2	.	-70.8
COc1ccc(OC(=O)N(C)C[C@H]2OCc3ccccc3-c3c(n(C)c4ccccc34)C(=O)N([C@@H](C)CO)C[C@@H]2C)cc1	.	7.9	.	0.1	5.9
CSc1ccc(C(=O)C2CCCN(Cc3cnc(SC)nc3)C2)cc1 (centres undefined)	43.9*	0.6	0.5	.	-4.4
C/C=C/c1ccc(C2[C@H]3CNC[C@@H]2N3CC2CCCCC2)cc1 (some centres undefined)	.	-1.4	.	-0.5	0.1
CCCN1[C@@H]2Cn3c(ccc(-c4ccccc4)c3=O)[C@H]1[C@@H](C(=O)OC)[C@@H]2CO	-0.1	-3.2	4.4[16.7 µM]	-0.7	-10.3
Cc1oc(-c2ccc(F)cc2F)nc1CN1C[C@@H]2C[C@@H](C1)c1cccc(=O)n1C2	43.6*	-1.1	.	.	11.5
CCN(CC)c1ccc(/C=C2\C(=O)NC(=O)N(CC3CCCO3)C2=O)cc1 (centres undefined)	43.2*	1.6	-4.7	.	-69.3
Cc1ccc(C(O)(C(=O)NNC(=O)CN2CCN(C)CC2)c2ccc(C)cc2)cc1	44.3*	1.4	.	.	-4.0
O=C1NC(=O)N(c2ccccc2F)C(=O)/C1=C/c1ccc(Sc2nc3ccccc3[nH]2)o1	.	22.5*	0.5	.	170.7*
COc1ccccc1/C=C1\C(=O)NC(=S)N(c2ccccc2)C1=O	-0.3	3.2	-2.7	0.1	-23.8
COc1ccc(/C=C2/C(=O)N(Cc3ccco3)C(=O)N(C(C)C)C2=O)cc1	0.1	24.8*	.	.	-33.6
C[C@H]1CN([C@@H](C)CO)C(=O)CCCn2nncc2CO[C@@H]1CN(C)C(=O)Oc1ccc2ccccc2c1	0.0	-6.7	-4.8[16.7 µM]	0.8	-6.8
O=P(NS(=O)(=O)c1ccc(Cl)cc1)(Oc1ccccc1)Oc1ccccc1	.	.	2.1	.	.
CN(C)c1ccc(/C=C/C=C/c2sc3ccccc3[n+]2C)cc1	0.2	-0.9	-2.5	69.7*	-81.3
CN(C)c1ccc(/C=C/c2cc[n+](C)c3ccccc23)cc1	-0.6	1.8	-11.1	109.5*	-7.5
CN1CC(C(=O)c2cccs2)C(c2ccc(Cl)cc2)C1 (centres undefined)	-0.1	-0.5	-6.2	.	-2.6
CCN1[C@@H]2c3ccc(-c4cccc(OC)c4)c(=O)n3C[C@H]1[C@H](CO)[C@H]2C(=O)OC	-0.1	-4.9	3.1[16.7 µM]	0.0	-3.1
COCC(=O)N1[C@@H]2c3ccc(C4=CCCC4)c(=O)n3C[C@H]1[C@H](CO)[C@H]2C(=O)OC	0.3	-9.0	5.7[16.7 µM]	-1.6	0.3
CN1C(=O)C(=Cc2ccc(SC3CCCCC3)o2)C(=O)N(C)C1=O	43.2*	-2.4	.	.	-29.6
CCOC(=O)C1CCCN(c2ccc([N+](=O)[O-])c3nonc23)C1 (centres undefined)	0.2	-0.8	.	-1.3	169.9*
Cc1ccsc1C(=O)C1CCCN(Cc2cnc(N3CCCC3)s2)C1 (centres undefined)	43.8*	-2.9	.	0.1	2.9
O=C(Cc1cccnc1)N1CCCCN2[C@H](C1)[C@@H](c1ccc(/C=C/c3ccccc3)cc1)[C@@H]2CO	0.9	-2.0	17.2[16.7 µM]	-0.8	-1.0
CCCN1[C@@H]2Cn3c(ccc(-c4cccc(C(=O)N(C)C)c4)c3=O)[C@H]1[C@@H](C(=O)OC)[C@@H]2CO	0.5	-0.1	.	-0.4	4.0
CC(C)CC#Cc1ccc([C@H]2[C@H](CO)N3CCCCN(C(=O)Cc4ccccn4)C[C@@H]23)cc1	-0.1	.	-12.7[16.7 µM]	-0.3	.
SMILES	FGF22 binding	SIRT5 inh	miR-122 sensor	E-sel inducer	S100A4 inh HTS
CCOP(=O)(OCC)C(NC(=O)c1ccccc1)=C(Cl)Cl	0.1	-6.1	.	.	7.7
CC1CCCN(c2ccc(C(=O)N3CCC4(CC3)OCCO4)cc2[N+](=O)[O-])C1 (centres undefined)	0.0	3.4	20.7	0.2	5.3
COC(=O)C1=C(c2cccc(OCc3ccccc3)c2)C[C@@H]2CC[C@H]1N2C(=O)NCCCOC(C)C	-0.1	26.7*	-0.7	-0.1	0.9
Cn1cccc1/C=C1\C(=O)NC(=O)N(Cc2ccccc2Cl)C1=O	44.3*	2.2	.	.	0.6
O=C1NC(=S)N(c2ccccc2)C(=O)/C1=C/c1ccco1	1.0	37.7*	0.3	.	-38.3
O=P(Nc1ccccc1)(Nc1ccccc1)Oc1ccc(Cl)cc1	-0.2	-1.9	321.9*	.	-2.8
C=Cc1ccc(Cn2c(C(=O)O)c(C=O)c3ccccc32)cc1	.	17.4*	19.8	6.8	-14.6
COC(=O)C1=C(c2cccc(OCc3ccccc3)c2)C[C@@H]2CC[C@H]1N2C(=O)NCCOc1ccc(OC)cc1	0.1	.	.	0.3	-0.8
CN(C)c1ccc(/C=C2/C(=O)NC(=O)N(Cc3ccco3)C2=O)cc1	-0.2	30.6*	-6.4	.	-43.3
COc1ccc(C#Cc2ccc([C@@H]3[C@H]4CN(C(=O)Cc5cccnc5)CCCCN4[C@H]3CO)cc2)cc1	0.4	2.4	-15.2[16.7 µM]	-0.3	-22.5
COC(=O)[C@H]1[C@H](CO)[C@H]2Cn3c(ccc(/C=C/c4ccccc4)c3=O)[C@@H]1N2Cc1ccccc1F	-0.1	-66.5	.	0.2	4.3
CC(C)N1C(=O)/C(=C/C=C/c2ccco2)C(=O)N(Cc2ccco2)C1=O	.	.	1.5	.	.
COC(=O)[C@@H]1[C@@H](CO)[C@@H]2Cn3c(ccc(C4=CCCCC4)c3=O)[C@H]1N2Cc1ccccc1OC	.	-12.4	.	-0.2	-4.8
CCOC(=O)C1=C(NC(=S)NC(=O)c2ccccc2)c2ccccc2CC12CCCC2	-0.1	35.2*	.	.	2.4
O=C1NC(=O)N(Cc2ccccc2)C(=O)/C1=C/C=C/c1ccco1	-0.5	-1.9	.	.	5.7
COc1cccc(-c2ccc3n(c2=O)C[C@@H]2[C@@H](CO)[C@H](C(=O)O)[C@H]3N2Cc2ccccc2F)c1	.	.	.	-0.2	.
O=C(Cc1cccnc1)N1CCCCN2[C@@H](CO)[C@H](c3ccc(C#CC4CC4)cc3)[C@@H]2C1	-0.6	2.5	19.8[16.7 µM]	.	6.6
CCN1C(=O)C(=C/C=C/c2ccco2)C(=O)N(CC)C1=S	0.0	21.1*	.	.	-14.3
CSc1ncc(CN2CCCC(C(=O)c3ccccc3SC)C2)cn1 (centres undefined)	0.0	-0.7	-12.7	2.7	2.0
